High-throughput results from PubChem BioAssay.
In the library only some 1.6% were active in any assay of this set; here they are far more common.
UHRF1 MBD2 ctr – UHRF1 methyl-DNA binding inhibition; Q96T88; UHRF1 binding to methylated oligo, TR-FRET; inhibition, % at 4.4 µM; 370,000 tested, 0.75% active; AID 687016;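 further: UHRF1 SRA domain binding a hemimethylated CpG hairpin DNA probe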
TDP2 absorb – blocks human TDP2 phosphodiesterase activity | recombinant TDP2, T5PNP hydrolysis, p-nitrophenol absorbance 415 nm | inhibition, % at 12.8 µM | 370,000 tested, 0.34% active | AID 720702;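 active means inhibition above the mean of all tested compounds plus 3 SD, set per campaign, cut at about 25% in these data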
Target sequence (O95551 whole entry, looked up): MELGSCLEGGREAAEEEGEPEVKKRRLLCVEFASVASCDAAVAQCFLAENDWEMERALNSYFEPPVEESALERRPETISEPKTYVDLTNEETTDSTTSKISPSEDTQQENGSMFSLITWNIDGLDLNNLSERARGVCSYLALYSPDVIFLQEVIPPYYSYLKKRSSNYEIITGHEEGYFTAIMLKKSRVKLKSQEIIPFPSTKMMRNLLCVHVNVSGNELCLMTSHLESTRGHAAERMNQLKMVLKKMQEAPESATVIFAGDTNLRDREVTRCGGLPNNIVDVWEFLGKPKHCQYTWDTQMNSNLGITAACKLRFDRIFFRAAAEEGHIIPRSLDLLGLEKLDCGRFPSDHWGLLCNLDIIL
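Read-out basis: percent inhibition. System: recombinant human TDP2. Buffer or medium: Mg2+-containing Tris-HCl buffer, pH 7.5. Repeats: single replicate. Timing: reaction 2 h, 37 °C. Benchmarks: high control without enzyme, low control DMSO plus TDP2. Probe or stimulus: 5 mM T5PNP. Doses: 12.8 µM only. Measured by: epi absorbance of p-nitrophenol freed from T5PNP by hydrolysis.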
LEDGF integ inh – blocks HIV-1 LEDGF/p75-dependent DNA integration; TR-FRET IN-LEDGF/p75 DNA integration, Eu/Cy5; inhibition, % at 3.7 µM; 370,000 tested, 0.64% active; AID 743269;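 active means inhibition above the screen-wide mean plus 3 SD, cut at about 13% in these data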;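 further: signal is the Cy5 over europium emission ratio at 671 and 618 nm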
MBD2 DNA inh – MBD2-methylated oligo binding inhibition; AID 686964; 370,000 tested, 0.31% active; TR-FRET, MBD2 binding to methylated oligonucleotide; inhibition, % at 4.4 µM; Q9UBB5; in the data active means inhibition above about 13%
UHRF1 ctr MBD2 – inhibits human UHRF1 binding to methylated oligonucleotide, MBD2 counter-screen; shares compounds with MBD2 DNA inh; TR-FRET; inhibition, % at 4.4 µM; 1,000 tested, 25% active;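 further: UHRF1 SRA domain binding a labeled hemimethylated CpG hairpin DNA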
MBD2 DBD conf – confirmation of human MBD2-DBD methylated oligonucleotide binding inhibitors | shares compounds with MBD2 DNA inh | TR-FRET MBD2-DBD binding to methylated oligonucleotide | inhibition, % at 4.4 µM | 1,000 tested, 26% active; in the data active means inhibition above about 14%
Large screens that a line does not name were inactive (follow-up assays come after a bar, where shown). Unless noted, no stated cut-off is given here; in the data, active means inhibition above about 21%; inactive means the rest.

O=C(NCc1ccccc1Cl)C1CCN(S(=O)(=O)N2CCCCC2)CC1	UHRF1 MBD2 ctr 25, MBD2 DNA inh 20 | UHRF1 ctr MBD2 inactive | MBD2 DBD conf inactive
CCN(CC)CCNC(=O)C1c2cc(OC)c(OC)cc2C(=O)N(C)C1c1cccs1 (stereo not given)	MBD2 DNA inh 42 | UHRF1 ctr MBD2 inactive | MBD2 DBD conf inactive
COc1ccc(CN(C)C(=O)Cn2cnc(C(=O)Nc3ccc(C)c(C)c3)n2)cc1OC	none
C[C@@H](/C=C/C(=O)OC(C)(C)C)Sc1ccc(C(C)(C)C)cc1	MBD2 DNA inh 18 | UHRF1 ctr MBD2 inactive | MBD2 DBD conf inactive
COc1ccc(/C=N/Nc2nc3ccccc3c(=O)n2-c2ccccc2)cc1OC	none
FC(F)(F)c1cccc(N2CCCCC2)c1	none
Nc1c2ccccc2nc2ccccc12	MBD2 DNA inh 26 | UHRF1 ctr MBD2 31 | MBD2 DBD conf 37
O=C(NCCc1c[nH]c2ccccc12)c1ccc(Br)o1	UHRF1 MBD2 ctr 21, MBD2 DNA inh 16 | UHRF1 ctr MBD2 inactive | MBD2 DBD conf inactive
C#CCN(Cc1ccco1)C(=O)c1nnc2c3cc(OC)ccc3n(S(=O)(=O)c3ccc(OC)cc3)c2n1	MBD2 DNA inh 26 | UHRF1 ctr MBD2 inactive | MBD2 DBD conf 20
CCc1cccc(NC(=O)CNC(=O)N2CC(=O)Nc3ccccc32)c1	MBD2 DNA inh 14 | UHRF1 ctr MBD2 inactive | MBD2 DBD conf inactive
C=CCN1[C@H](C#N)[C@@H](c2ccc(C#Cc3cccc(OC)c3)cc2)[C@H]1CO	MBD2 DNA inh 15 | UHRF1 ctr MBD2 inactive | MBD2 DBD conf inactive
Cc1c(CC(=O)O)c(=O)oc2c(C)c3occ(-c4ccc(Br)cc4)c3cc12	MBD2 DNA inh 30 | UHRF1 ctr MBD2 inactive | MBD2 DBD conf inactive
O=C(CCCCCN1C(=O)C2C3C=CC(C3)C2C1=O)Nc1ccc(Cl)cc1 (stereo not given)	none
Cc1ccc(CC(=O)Nc2nc3c(s2)CCCC3)cc1	MBD2 DNA inh 13 | UHRF1 ctr MBD2 inactive | MBD2 DBD conf inactive
O=C1CCCCCC[C@@H](O)[C@H](O)C[C@H](c2ccccc2)O1	none
N#CCC(=O)Nc1ccc(C(=O)OCC(=O)c2ccc3c(c2)NC(=O)CO3)cc1	MBD2 DNA inh 14 | UHRF1 ctr MBD2 inactive | MBD2 DBD conf 13
FC(F)Sc1ccc(NC(=S)NC2CCCCC2)cc1	none
C/C(=N\NC(=O)C1CCCN(S(=O)(=O)c2ccccc2)C1)c1cccnc1 (stereo not given)	none
S=c1[nH]nc(-c2ccco2)n1-c1ccccc1Cl	none
Cc1cc2c(=Cc3ccc(N(C)C)cc3)c3ccccc3n2[n+]1C	UHRF1 MBD2 ctr 47, MBD2 DNA inh 32 | UHRF1 ctr MBD2 60 | MBD2 DBD conf 64
COc1cc(OC)cc(C(=O)O/N=C(\N)c2ccncc2)c1	none
O=C(NCc1ccccc1Cl)C1CCN(S(=O)(=O)N2CCCC2)CC1	none
CN(C)C(=S)SCC(=O)Nc1cccc(C(F)(F)F)c1	none
CCC1CCC(N2CCN(c3ccccc3F)CC2)CC1 (stereo not given)	none
O=C(NCCCN1CCOCC1)C(=O)NCc1ccc(Cl)cc1	MBD2 DNA inh 13 | UHRF1 ctr MBD2 inactive | MBD2 DBD conf inactive
CCOC(=O)c1cnc2c(ccc3ccccc32)c1NCCCN(C)C	MBD2 DNA inh 20 | UHRF1 ctr MBD2 inactive | MBD2 DBD conf 26
COC(=O)c1ccc(CSc2nc3c(c(=O)[nH]2)CCC3)cc1	MBD2 DNA inh 15 | UHRF1 ctr MBD2 inactive | MBD2 DBD conf inactive
Cc1ccc(-n2nc3c(N4CCC(C(=O)NCCc5ccco5)CC4)nnc(C)c3c2C)cc1	MBD2 DNA inh 16 | UHRF1 ctr MBD2 inactive | MBD2 DBD conf inactive
Cc1nnc(NCC=Cc2ccccc2)s1	none
CCCCCCSc1ccc([C@H]2N[C@@](Cc3ccccc3)(C(=O)OC)[C@H]3C(=O)N(C)C(=O)[C@@H]23)cc1	MBD2 DNA inh 14 | UHRF1 ctr MBD2 inactive | MBD2 DBD conf inactive
Cc1c(NS(=O)(=O)c2ccc(N3CCN(C)CC3)c([N+](=O)[O-])c2)c(=O)n(-c2ccccc2)n1C	none
CN(C)c1ccc(C=c2c3ccccc3n3c2c2ccccc2[n+]3C)cc1	none
